{"source": "ChEMBL document CHEMBL1127783", "about": "“Sugar-linked dithiocarbamates as modulators of metabolic and genotoxic properties of N-nitroso compounds” (J Med Chem, 1994)", "key": {"Rattus norvegicus [1]": {"test_system": "Rattus norvegicus", "assay": "Tested for urinary excretion of radioactivity of compound (1.5 mmol/kg, ip) was administered 1 h before and 5 h after the treatment of [14C]-NDEA (28 mg/kg, 5 microCi/kg, ip) in experiment number 2", "assay_type": "functional, organism-based", "how_it_was_run": "(§1)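 Male Sprague–Dawley rats, fasted overnight, two per group. Inhibitor 1.5 mmol/kg ip or saline, then [14C]NDEA 28 mg/kg (5 μCi/kg) ip 1 h later, then a second inhibitor dose. Rats kept 24 h in all-glass metabolism cages, urine collected into ice-cold flask with NaOH. Total urinary radioactivity and unchanged [14C]NDEA measured after extraction with internal standard; given as % of dose.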"}, "Rattus norvegicus [2]": {"species": "Rattus norvegicus", "assay": "Tested in vitro for N-nitrosodimethylamine (NDMA) demethylase activity at 0.5 mM for 2 mM concentration of acetaldehyde", "assay_type": "functional", "how_it_was_run": "(§2)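 Liver microsomal fraction from untreated male Sprague–Dawley rats with NADPH-generating system. NDMA substrate 0.1–1 mM; test compound 2–20 mM or DDTC 2 mM added. Formaldehyde and acetaldehyde formed measured as (2,4-dinitrophenyl)hydrazones. Mean ± SD of three separate experiments.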"}, "Rattus norvegicus [3]": {"species": "Rattus norvegicus", "assay": "Tested in vitro for N-nitrosodimethylamine (NDMA) demethylase activity at 0.5 mM for 2 mM concentration of formaldehyde", "assay_type": "functional", "how_it_was_run": "as §2"}, "Rattus norvegicus [4]": {"species": "Rattus norvegicus", "assay": "Tested in vitro for N-nitrosodimethylamine (NDMA) demethylase activity at 1 mM for 2 mM concentration of acetaldehyde", "assay_type": "functional", "how_it_was_run": "as §2"}, "Rattus norvegicus [5]": {"test_system": "Rattus norvegicus", "assay": "Tested for exhalation of 14CO2 of compound (1.5mmol/kg, ip) was administered 1 h before and 5 h after the treatment of [14C]NDEA (28 mg/kg, 5 microCi/kg, ip) in experiment number 1", "assay_type": "functional", "how_it_was_run": "(§3)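 Male Sprague–Dawley rats (two per group) were fasted overnight. They received inhibitor or saline ip at 1.5 mmol/kg 1 h before and again after ip [¹⁴C]NDEA (28 mg/kg, 5 μCi/kg). Animals were then kept 24 h in an all-glass metabolism cage with air flow of 32 L/h. Exhaled air was dried over H₂SO₄, ¹⁴CO₂ was trapped in 1 N NaOH and counted, and the result is expressed as % of the given dose.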"}, "Rattus norvegicus [6]": {"test_system": "Rattus norvegicus", "assay": "Tested for urinary excretion of radioactivity of compound (1.5mmol/kg, ip) was administered 1 hr before and 5 hr after the treatment of [14C]-NDEA (28 mg/kg, 5 microCi/kg, ip) in experiment number 1", "assay_type": "functional, organism-based", "how_it_was_run": "as §1"}, "Rattus norvegicus [7]": {"species": "Rattus norvegicus", "assay": "Tested in vitro for N-nitrosodimethylamine (NDMA) demethylase activity at 0.1 mM for 0 mM concentration of formaldehyde", "assay_type": "functional", "how_it_was_run": "as §2"}, "Rattus norvegicus [8]": {"species": "Rattus norvegicus", "assay": "Tested in vitro for N-nitrosodimethylamine (NDMA) demethylase activity at 0.1 mM for 0 mM concentration of acetaldehyde", "assay_type": "functional", "how_it_was_run": "as §2"}, "Rattus norvegicus [9]": {"species": "Rattus norvegicus", "assay": "Tested in vitro for N-nitrosodimethylamine (NDMA) demethylase activity at 0.1 mM for 2 mM concentration of formaldehyde", "assay_type": "functional", "how_it_was_run": "as §2"}, "Rattus norvegicus [10]": {"test_system": "Rattus norvegicus", "assay": "Tested for exhalation of 14CO2 of compound (1.5mmol/kg, ip) was administered 1 h before and 5 h after the treatment of [14C]NDEA (28 mg/kg, 5 microCi/kg, ip) in experiment number 2", "assay_type": "functional", "how_it_was_run": "as §3"}, "Rattus norvegicus [11]": {"species": "Rattus norvegicus", "assay": "Tested in vitro for N-nitrosodimethylamine (NDMA) demethylase activity at 1 mM for 2 mM concentration of formaldehyde", "assay_type": "functional", "how_it_was_run": "as §2"}, "Rattus norvegicus [12]": {"test_system": "Rattus norvegicus", "assay": "Tested for unchanged NDEA 24 h administration of [14C]-NDEA in urine in experiment number 1", "assay_type": "functional", "how_it_was_run": "as §1"}, "Rattus norvegicus [13]": {"species": "Rattus norvegicus", "assay": "Tested in vitro for N-nitrosodimethylamine (NDMA) demethylase activity at 0.1 mM for 2 mM concentration of acetaldehyde", "assay_type": "functional", "how_it_was_run": "as §2"}}, "data": [{"molecule": "CCN(CC)C(=S)[S-].[Na+]", "note": "[DITIOCARB SODIUM]", "values": [{"measurement": "Radioactivity in urine", "setting": "Rattus norvegicus [1]", "result": 17.8, "unit": "%"}, {"measurement": "Acetaldehyde", "setting": "Rattus norvegicus [2]", "result": "0.6 nM (mg of protein)-1"}, {"measurement": "Formaldehyde", "setting": "Rattus norvegicus [3]", "result": "0.3 nM (mg of protein)-1"}, {"measurement": "Acetaldehyde", "setting": "Rattus norvegicus [4]", "result": "0.06 nM (mg of protein)-1"}, {"measurement": "Exhal+B1718ation of 14CO2", "setting": "Rattus norvegicus [5]", "result": 17.2, "unit": "%"}, {"measurement": "Radioactivity in urine", "setting": "Rattus norvegicus [6]", "result": 20.7, "unit": "%"}, {"measurement": "Formaldehyde", "setting": "Rattus norvegicus [7]", "result": "4.8 nM (mg of protein)-1"}, {"measurement": "Acetaldehyde", "setting": "Rattus norvegicus [8]", "result": "0 nM (mg of protein)-1"}, {"measurement": "Formaldehyde", "setting": "Rattus norvegicus [9]", "result": "0.6 nM (mg of protein)-1"}, {"measurement": "Exhal+B1718ation of 14CO2", "setting": "Rattus norvegicus [10]", "result": 20.5, "unit": "%"}, {"measurement": "Formaldehyde", "setting": "Rattus norvegicus [11]", "result": "0 nM (mg of protein)-1"}, {"measurement": "Unchanged NDEA", "setting": "Rattus norvegicus [12]", "result": 15.7, "unit": "%"}, {"measurement": "Acetaldehyde", "setting": "Rattus norvegicus [13]", "result": "2.2 nM (mg of protein)-1"}]}]}
